From PubChem
The list is not random: actives were taken first. Their share in the collection is about 2.5%.
TRPC6 inh = mouse TRPC6 channel inhibitors, primary screen, cell-based, HEK293, membrane potential dye; Short transient receptor potential channel 6 (Mus musculus), Q61143; hit rate 1.1% among 310,000; B-score at 10 µM; ACh-evoked depolarization; active compounds read low;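 active = B-score under library mean minus 3 SD, initial fluorescence not abnormally high, positive integrated signal ratio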;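 also: B-score derived from integrated fluorescence ratio over the kinetic read; more negative B-score means stronger inhibition of depolarization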
TRPC6 act = mouse TRPC6 channel activators, primary screen, cell-based, HEK293, membrane potential dye | AID 2550, 2010 | HEK293-TRPC6 membrane potential dye fluorescence; active compounds read high | B-score at 10 µM | Short transient receptor potential channel 6 (Mus musculus), Q61143 | hit rate 0.13% among 310,000;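 active = B-score of the integrated fluorescence ratio above library mean plus 3 SD, and starting fluorescence ratio within library mean plus 5 SD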;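 also: higher score means more depolarization so channel activation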
DSG3 Ab inh = inhibitors of pemphigus antibody binding to DSG3, primary screen, biochemical, bead-based, flow cytometry, scFv-GFP; hit rate 0.48% among 310,000; DSG3-coupled beads, scFv-anti-DSG3-GFP binding; active compounds read low; binding (percent of control), % at 10 µM; AID 588358, 2011;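 active = binding more than 3 SD below its plate's average and above zero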;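 also: hits lower antibody fragment binding to DSG3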
TRPC4 act = activators of mouse TRPC4 channel, primary screen, Fluo4 calcium, HEK293 TRPC4beta/mu-opioid cells. hit rate 0.49% among 310,000. Fluo4 calcium fluorescence; active compounds read high. B-score at 10 µM;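 active = B-score above 5 SD of library B-scores, and initial fluorescence ratio not above library mean plus 5 SD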;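 also: positive B-score marks a calcium rise read as TRPC4 activation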
Target sequence (Q9QUQ5 whole entry, looked up): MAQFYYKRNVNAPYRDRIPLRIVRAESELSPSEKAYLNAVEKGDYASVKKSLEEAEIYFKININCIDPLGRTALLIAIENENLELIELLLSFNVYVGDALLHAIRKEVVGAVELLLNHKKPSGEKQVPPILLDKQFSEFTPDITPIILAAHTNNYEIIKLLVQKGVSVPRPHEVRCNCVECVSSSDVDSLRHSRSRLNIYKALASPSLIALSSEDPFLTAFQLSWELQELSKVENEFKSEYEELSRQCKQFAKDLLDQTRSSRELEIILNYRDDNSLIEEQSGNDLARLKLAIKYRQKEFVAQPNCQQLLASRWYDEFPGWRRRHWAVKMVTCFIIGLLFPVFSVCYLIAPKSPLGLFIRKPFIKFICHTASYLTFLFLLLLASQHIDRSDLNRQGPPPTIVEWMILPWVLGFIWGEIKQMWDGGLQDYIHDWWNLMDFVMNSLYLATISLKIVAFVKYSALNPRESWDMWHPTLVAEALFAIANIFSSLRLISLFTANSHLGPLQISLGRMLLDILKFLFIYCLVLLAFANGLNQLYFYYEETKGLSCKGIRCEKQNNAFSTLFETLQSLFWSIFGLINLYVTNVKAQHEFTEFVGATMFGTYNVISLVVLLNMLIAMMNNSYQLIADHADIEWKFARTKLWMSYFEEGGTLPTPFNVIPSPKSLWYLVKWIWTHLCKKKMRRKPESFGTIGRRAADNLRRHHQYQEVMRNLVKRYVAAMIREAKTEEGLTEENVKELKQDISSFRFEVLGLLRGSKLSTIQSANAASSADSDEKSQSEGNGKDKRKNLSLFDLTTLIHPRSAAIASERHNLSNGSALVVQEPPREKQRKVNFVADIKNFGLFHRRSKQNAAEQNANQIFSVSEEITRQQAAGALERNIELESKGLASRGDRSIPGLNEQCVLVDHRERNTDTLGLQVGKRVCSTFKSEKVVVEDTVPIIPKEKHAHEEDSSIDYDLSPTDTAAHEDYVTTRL
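Assay system – TRPC4beta and mu-opioid receptor HEK293 stable cells · Measured by – Fluo4 fluorescence, kinetic · Schedule – dye loading 45 min room temperature, 110 s kinetic read · Read-out – B-scored integrated calcium fluorescence ratio · Controls – buffer and maximal DAMGO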
TRPC4 PAM = positive allosteric modulators of TRPC4, primary screen, cell-based, mouse TRPC4beta, HEK293 mu-opioid, Fluo-4 calcium; B-score at 10 µM; DAMGO EC20, Fluo-4 Ca2+ flux; active compounds read high; AID 2227, 2009; hit rate 0.42% among 310,000;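 active = B-score of calcium response area above 5 SD of library B-scores, with initial fluorescence ratio within 5 SD of library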
TRPC4 block = inhibitors of mouse TRPC4 channel, primary screen, Fluo4 calcium, HEK293 TRPC4beta/mu-opioid cells | B-score at 10 µM | hit rate 0.39% among 300,000 | Short transient receptor potential channel 4 (Mus musculus), Q9QUQ5 | DAMGO-evoked Fluo4 calcium flux; active compounds read low;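 active = B-score over 3 SD under the library average, no early fluorescence shift, positive overall ratio signal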
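test system = HEK293 cells with stable TRPC4beta plus mu-opioid receptor expression | detection = Fluo4 Ca2+ flux fluorescence | read-out = integrated fluorescence ratio relative to baseline, converted to per-well B score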
Large screens that a line does not name were inactive.

Cc1ccc(C)c(N2CCN(C(=O)C3CCCN(c4ncnc5c4nc4n5CCCCC4)C3)CC2)c1 (configuration not stated)	TRPC4 PAM 15
N#Cc1c2n(c(=S)n(-c3ccccn3)c1=O)CCCCC2	none
CN(C(=O)COC(=O)c1cccc(Cl)c1)C1CCS(=O)(=O)C1 (configuration not stated)	none (no result: TRPC6 inh, TRPC6 act, TRPC4 act, TRPC4 PAM, TRPC4 block)
CN(C)C(CNC(=O)c1ccc(Br)cc1)c1ccco1 (configuration not stated)	TRPC4 act 63
Cc1cc(S(=O)(=O)NCCCn2ccnc2)c(C)cc1Cl	none
CC(=O)c1ccc(NC(=O)CSc2nc3nn(-c4ccccc4)c(=O)c-3c3n2CCCCC3)cc1	none (no result: TRPC6 inh, TRPC6 act, TRPC4 act, TRPC4 PAM, TRPC4 block)
CC(CC(=O)NC1CCCCC1)S(=O)(=O)c1ccc2c(c1)NC(=O)CO2 (configuration not stated)	none
CCOC(=O)c1ccc(S(=O)(=O)NCC(C)(C)N2CCOCC2)cc1	DSG3 Ab inh 77
N=c1c(C(=O)NC2CCCC2)cc2c(=O)n3ccccc3nc2n1CCN1CCOCC1	none
Cn1c(=O)c2cc(S(=O)(=O)NC(C(=O)NC3CCCCC3)c3ccccc3)ccc2n(C)c1=O (configuration not stated)	none (no result: TRPC6 inh, TRPC6 act, TRPC4 act, TRPC4 PAM, TRPC4 block)
COc1ccc(CN(C)C(=O)C2CCN(S(=O)(=O)c3cccs3)CC2)cc1F	none (no result: TRPC6 inh, TRPC6 act, TRPC4 act, TRPC4 PAM, TRPC4 block)
O=c1c2[nH]c3ccccc3c2ncn1C1CCCCC1	none
CC1CC(C)CN(CCCNC(=O)c2ccc(N3CCCC3=O)cc2)C1 (configuration not stated)	TRPC4 PAM 25
CCOC(=O)C1CCN(C(=O)C2CC(=O)N(c3ccc4c(c3)OCCO4)C2)CC1 (configuration not stated)	none
O=C(C1CCN(CC2CC=CCC2)CC1)N(CCc1ccccc1)Cc1ccccc1 (configuration not stated)	TRPC4 block -5
COc1ccc(C(=O)CSc2[nH]c(=O)cc(C(F)(F)F)c2C#N)cc1	none
Cc1cccn2c(=O)c(/C=C(\C#N)C(N)=O)c(N3CCN(c4ccccc4)CC3)nc12	TRPC4 PAM 12
CC(C)C[C@@H](COc1ccccc1)N1CCN(Cc2ccccc2)CCC1=O	TRPC4 act 52
COc1cc(C(=O)NCC2CCCO2)ccc1OCc1ccc(Cl)cc1Cl (configuration not stated)	DSG3 Ab inh 81
CN(C)c1nc(NNC(=O)c2ccccc2)nc(N(C)C)n1	none (no result: TRPC6 inh, TRPC6 act, TRPC4 act, TRPC4 PAM, TRPC4 block)
COc1ccc(NC(=O)CN(C)C(=O)c2cc3c(s2)CCC3)cc1	DSG3 Ab inh 93
CN(C)CC1CCCCC1OC(=O)c1ccc(Br)cc1 (configuration not stated)	TRPC4 block -6
C=CCc1ccccc1OCC(CN1CCCCC1)OC(C)=O (configuration not stated)	TRPC4 block -6
c1ccc(CNc2ccc(CNc3ncn[nH]3)cc2)cc1	none
COc1ccccc1C(=O)OCc1c(-c2ccccc2)ncc2ccccc12	none (no result: TRPC6 inh, TRPC6 act, TRPC4 act, TRPC4 PAM, TRPC4 block)
C=CCn1c(SCC(=O)N2CCOCC2)nc2c([nH]c3ccccc32)c1=O	none
CC(C)Cc1nc(N2CCN(C(=O)c3ccccc3)CC2)c(C#N)c2c1CCC2	TRPC4 PAM 13 (no result: DSG3 Ab inh)
CN1CCN(Cc2cn[nH]c2-c2ccc(F)cc2F)[C@@H](c2ccccc2)C1	TRPC4 block -5
Cc1nn(-c2ccccn2)c2nc(-c3cccs3)cc(C(=O)N3CCOCC3)c12	TRPC4 PAM 12
O=C(CNc1ccc(Br)cc1)c1ccc(O)cc1	TRPC4 block -8
COc1ccccc1CNC(=S)Nc1ccc(S(N)(=O)=O)cc1	none
CSCCC(NS(=O)(=O)c1ccc2c(c1)c(=O)n(C)c(=O)n2C)C(=O)NC1CCN(Cc2ccccc2)CC1 (configuration not stated)	TRPC4 act 90 (no result: DSG3 Ab inh)
